In brackets after ≈: the same amount, converted by molar mass. Activity calls are given as the source filed them.
Legend:
Mus musculus [1] = test: The compound was tested in vivo for the lowest dose(minimum effective dose) at which anti-herpetic activity was observed in terms of survival times of mice after po administration; no activity; format: functional, organism-based
Vero [2] = test: The compound was tested in vitro for the highest concentration (maximum tolerated level) that showed no cellular toxicity by visualization of stained cells.; format: functional, Chlorocebus sabaeus
Procedure, shortened: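 Maximum tolerated level, run alongside the HSV-2 plaque assay in Vero cells: the highest concentration showing no cellular toxicity when the stained cells were inspected visually.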

Mus musculus [3] = test: The maximum tolerated dose (MTD) was defined as the highest dose of compound that did not show any signs of toxicity in mice after po administration.; format: functional
Procedure, shortened: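 Oral dosing in mice within the HSV-2 infection model. MTD is the highest dose showing no overt signs of toxicity.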

Vero [4] = test: In vitro anti-herpetic activity against HSV-2 plaque formation in vero cells.; format: functional; settings: Chlorocebus sabaeus
Procedure, shortened: (§1)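 HSV-2 plaque reduction in Vero cells. MIC is the lowest concentration that inhibited plaque formation by 50%. For active compounds, values are the mean of at least two experiments, SD under ±50%.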

Mus musculus [5] = test: The compound was tested in vivo for the lowest dose(minimum effective dose) at which anti-herpetic activity was observed in terms of survival times of mice after po administration.; format: functional; settings: read-out: MED
Procedure, shortened: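 HSV-2 infection model in mice, test agent given orally. MED is the lowest dose giving survival times statistically different from placebo, based on at least two experiments for active compounds.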

Vero [6] = test: In vitro anti-herpetic activity against HSV-2 plaque formation in vero cells; no activity; format: functional, cell-based; settings: Chlorocebus sabaeus; procedure, shortened: as §1
Mus musculus [7] = test: The compound was tested in vivo for the lowest dose(minimum effective dose) at which anti-herpetic activity (HSV-2) was observed in terms of survival times of mice after po administration; no activity; format: functional, organism-based

| SMILES | MED (Mus musculus [1]) | MTL (Vero [2]) [µg/mL] | MTD (Mus musculus [3]) [mg/kg] | MIC (Vero [4]) [µg/mL] | minimal effective dose (Mus musculus [5]) [mg/kg] | MIC (Vero [6]) | MED (Mus musculus [7]) |
| --- | --- | --- | --- | --- | --- | --- | --- |
| CCn1cc2c(=O)[nH]nc-2c2ccc(-c3ccncc3)cc21 | inactive | 50 | >200 | 27 (≈ 93 µM) |  |  |  |
| Nc1nc2c(ncn2COCCO)c(=O)[nH]1 [ACYCLOVIR] |  | >200 | >200 | 1.3 (≈ 5.77 µM) | 12 |  |  |
| CCn1c(C)c2c(=O)onc-2c2ccc(-c3ccncc3)cc21 | inactive | >100 | >50 | 2.9 (≈ 9.5 µM) |  |  |  |
| CCn1c(C)c(C(N)=O)c(=O)c2ccc(-c3ccncc3)cc21 |  | 50 |  |  |  | inactive |  |
| CCn1cc2c(=O)onc-2c2ccc(-c3ccncc3)cc21 |  | >100 | >400 | 6.3 (≈ 21.6 µM) |  |  | inactive |
| CCn1cc2c(O)cnc-2c2ccc(-c3ccncc3)cc21 |  | 100 |  |  |  | inactive |  |
| CCn1cc2c(=O)n(C)nc-2c2ccc(-c3ccncc3)cc21 |  | 3.1 |  |  |  | inactive |  |
| CCn1cc(C(N)=O)c(=O)c2ccc(-c3ccncc3)cc21 |  | 12.5 | 50 | 6.5 (≈ 22.2 µM) | 50 |  |  |
| CCn1cc2c(=O)n(-c3ccccc3)nc-2c2ccc(-c3ccncc3)cc21 |  | >100 |  |  |  | inactive |  |
| NC(=O)c1cn(-c2ccc(F)cc2)c2cc(-c3ccncc3)ccc2c1=O |  | 6.25 | 50 | 0.24 (≈ 0.668 µM) | 25 |  |  |
| CCn1cc2c(=O)ncnc-2c2ccc(-c3ccncc3)cc21 |  | >100 |  |  |  | inactive |  |
